Results as given in the EternaBench riboswitch data.

Tested on: MS2 coat protein
Test: apparent Kd, MS2 coat protein; higher = weaker binding; RNA-MaP array; FMN 200 µM where present
Procedure, shortened: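 Stalled E. coli RNA polymerase produced the designs on Illumina sequencing-chip clusters. SNAP-549-labelled MS2 coat protein was added from 0.7 or 1.5 nM, doubling to 3 µM, without and then with constant ligand, in 100 mM Tris-HCl pH 7.5, 80 mM KCl, 4 mM MgCl2, BSA, DTT, yeast tRNA and Tween-20. The apparent Kd is the median of filtered per-cluster fits of green signal normalised to red-channel RNA signal and control-cluster median Fmax.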

[1] = designed as: OFF switch for flavin mononucleotide, no ligand
[2] = ligand present: flavin mononucleotide, designed as: OFF switch for flavin mononucleotide
[3] = designed as: ON switch for flavin mononucleotide, no ligand
[4] = ligand present: flavin mononucleotide, designed as: ON switch for flavin mononucleotide

Row | Sequence | apparent Kd [1] | apparent Kd [2] | apparent Kd [3] | apparent Kd [4]
1 | GGCCCGCGCGUGAGGAUAUGCUGAUACUAGGAUCAGCAGAAGGCACAUGAGGAUCACCCAUGUCCAACUUGUCU | 0.0289 µM | 0.0364 µM |  | 
2 | AGCUGGUGACAGCAUCCAUCAUAACAUGAGGAUCACCCAUGUAGAAGGCUGUACGGUUACCGUACAGAGGAUAUACAAUGAUGG | 0.0074 µM | 0.00732 µM |  | 
3 | GUCUGAUUGUAGAAGGUACUUAAUACUCAUGUAACAUGAGGAUCACCCAUGUAUCAACAAUAUUGUAAGGAUAUACAUAUCUCA |  |  | 0.478 µM | 0.258 µM
4 | UUCGCUGUGGUGUGGCGAGGCUCGUAAGAAGGGUGAUGCACAUGAGGAUCACCCAUGUAAGCCUUACAGGAUAUUGCUAGCCGA |  |  | 0.539 µM | 0.195 µM
5 | CUAAAUCAUGUAGGAUAUGCAUGGCGAAGCUACGCAGAAGGACAUGAGGAUCACCCAUGUCAGUACGUCUGCGUACAGACGUUG | 0.0143 µM | 0.0191 µM |  | 
6 | GGUUCUCAAAGAGAACCAUAACGAACAUGAGGAUCACCCAUGUAGGAUAUGCUACUCAAAGAGUAGCAGAAGGACAUGUGCCUU | 0.0306 µM | 0.265 µM |  | 
7 | AGUGUGUGGCAGGAUAUUCUGUUGGUUAGGACAGAAGAAGGGUCUACAUGAGGAUCACCCAUGUAAGCGGUUGA | 0.251 µM | 0.428 µM |  | 
8 | AAUAUAAGAGCUGGUAAACUCAAAACAUGAGGAUCACCCAUGUAGGAUAUCAGCACGAUAAGUGCUGAGAAGGACAUCCAGCUC | 0.015 µM | 0.0161 µM |  | 
9 | AGUAACUCAGAUCUUUUGAACAUGAGGAUCACCCAUGUAUUGAGAAGGAGCUGGAAGAGAGACAGCUAGGAUAUCAGAGUUGCG | 0.00596 µM | 0.00719 µM |  | 
10 | GUGCCUUGGGAGAAGGCAGUAUGCAAAGCAUCCUGAGGAUAUUCAUACCGGAAACGGACAUGAGGAUCACCCAUGUGGCACAAA |  |  | 0.864 µM | 0.057 µM
11 | CCCUCAACAUGAGGAUCACCCAUGUAGGAUAUCGCUAUUGUAAUCAUGAAACAUGAUUACAAUAGCGAGAAGGACAUAUGCAAA | 0.0253 µM | 0.126 µM |  | 
12 | AUCAGCUCGUGAGGAUAUGCGUCACUGCGUCAGCAGUGUGGUAAGAUCACAUGAGGAUCACCCAUGUAGAAGGCACGAGCUGAU | 0.034 µM | 0.455 µM |  | 
13 | GUGGAGGGUUGAGGAUAUUGAAUACAUAUGUUUAACAUGAGGAUCACCCAUGUGGGUUGCGGUAUCGAGAAGGUAAAUUGCUGG |  |  | 0.0972 µM | 0.109 µM
14 | GCUGGCAUGCAAGGAUAUCCUUCCGAGUAGGAAGGAGAAGGUGCUUGUGGGACAUGAGGAUCACCCAUGUAUGUUGGCCACGAC |  |  | 0.134 µM | 0.0792 µM
15 | CAGUACUGAGGAUAUACAUGAGGAUCACCCAUGUGUUCCAGCUAGGAAACUAGCGAAAGUAGAAGGCAGUACUG | 0.0233 µM | 0.551 µM |  | 
16 | UUGGACGUCGUAGGAUAUGUAGGAUAUUCCUACAUGAGGAUCACCCAUGUUGACAUGAAAGAAGGACAGAAGGACGAUGUCCAU |  |  | 0.144 µM | 0.00577 µM
17 | CUCUCACAUGAGGAUCACCCAUGUCCACCUCCGUGAGGAUAUAGAUAAUAAAUACAUUUACUAGAAGGCGCAUCCC |  |  | 0.285 µM | 0.298 µM
18 | ACAUGAUAUGUAGGAUAUCACAUUAAUUGUUUAAUAAUUGAAUUUAGGAUUUGAGAAGGACAUUUACAUGAGGAUCACCCAUGU | 0.0169 µM | 0.0127 µM |  | 
19 | AGUCGGAUCUAUUAACAUGAGGAUCACCCAUGUAUUUGCAACUAGGAUAUCGAUUAUUAUUUCGUCGAGAAGGAGUAUACAUAA | 0.0242 µM | 0.0373 µM |  | 
20 | GCCGGUUAAGUCAGGAUAUACCUAUGGAUACAUAGGUAGAAGGGACAUGAGGAUCACCCAUGUUCCUCAUCGGC | 0.0161 µM | 0.0489 µM |  | 
21 | CGAAAAUUUCAGAAGGACCGAUUCCACAUGAGGAUCACCCAUGUCGAUGGUAGGAUAUGGAGUUGUGGACAGGGCGGAUGUUCC |  |  | 0.0463 µM | 0.00839 µM
22 | GGCUGCAAUUAUGAGGAUAUGUUCGGAUGAACAUGAGGAUCACCCAUGUGGCGAUAGCUAUCUGUGCAGAAGGUGUAGUGGUAGC |  |  | 0.213 µM | 0.0617 µM
23 | GGGCCAACAUGAGGAUCACCCAUGUAGGAUAUCGCUAUUGUAAUCAUGAAACAUGAUUACAAUAGCGAGAAGGACAUAUGCAAA | 0.007 µM | 0.0077 µM |  | 
